# MC4R ag barr: MC4R agonists recruiting beta-arrestin, primary screen, cell-based, luminescence, agonist arm of biased-ligand search | AID 540308, 2011 | activation, % at 8.9 µM | Melanocortin receptor 4 (Homo sapiens), P32245 | 0.98% of 360,000 active | U2OS MC4R beta-arrestin complementation; percent of melanotan II response, DMSO zero;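 active = activation above a per-plate cutoff, the mean activation of sample wells on that plate plus 3 SD, cut at about 8% in these data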
# Target sequence (P32245 whole entry, looked up): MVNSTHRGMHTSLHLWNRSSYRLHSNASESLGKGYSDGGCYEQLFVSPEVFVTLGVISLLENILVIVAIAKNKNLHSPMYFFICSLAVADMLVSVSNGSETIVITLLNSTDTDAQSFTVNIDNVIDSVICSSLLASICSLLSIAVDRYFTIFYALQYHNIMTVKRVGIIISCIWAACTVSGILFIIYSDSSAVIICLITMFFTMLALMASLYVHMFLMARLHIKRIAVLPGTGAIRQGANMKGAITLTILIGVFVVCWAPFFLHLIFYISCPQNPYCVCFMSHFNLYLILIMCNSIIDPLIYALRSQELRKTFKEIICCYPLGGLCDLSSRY
# Calb FLC: C. albicans growth inhibition with fluconazole, primary screen, CaCi-2 strain, Alamar Blue fluorescence. C. albicans CaCi-2 + fluconazole, 48 h. growth inhibition, % (no concentration beside the values). 0.57% of 300,000 active. AID 1979, 2009;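 active = growth inhibition above about 58% in most replicates, limit read from the data, passing the limit was not always enough; inconclusive = exactly half the replicates above a set limit; inactive = most replicates below a set limit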;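 note: all wells also contain fluconazole at 8 µg/ml as a sub-toxic cotreatment; 0% = median of DMSO wells and 100% = median of geldanamycin control wells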
# TAG inh: inhibitors of triacylglycerol accumulation, primary screen, cell-based, uHTS, fluorescence, H9c2; 0.66% of 230,000 active; inhibition, % at 12.5 µM; H9c2 cells, Nile Red lipid (TAG) fluorescence; cells loaded with 200 µM oleic acid;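 active = pattern-corrected inhibition of lipid staining of at least 50% with the nuclear-stain viability signal not falling by more than 50%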;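 note: 0% = DMSO wells and 100% = triacsin C control wells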
# MC4R antagonist: MC4R antagonists of cAMP signaling, primary screen, cell-based, TR-FRET, antagonist arm of biased-ligand search | Melanocortin receptor 4 (Homo sapiens), P32245 | AID 540295, 2011 | inhibition, % at 6.5 µM | MC4R-expressing cells, MTII-stimulated cAMP, LANCE TR-FRET | 0.48% of 360,000 active;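 active = inhibition above its plate's cutoff, the mean of tested wells on that plate plus 3 SD, cut at about 29% in these data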;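 note: 0% = Melanotan II alone and 100% = Melanotan II plus saturating MCL0020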
#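 Material: U2OS-MC4R stable cell line | Reagent: Melanotan II challenge after compound preincubation | Doses: One concentration, 6.5 µM nominal | Incubation: 30-min compound preincubation, 1-h Melanotan II challenge, 1-h detection, room temperature | Signal: TR-FRET cAMP assay | Replicates: One well per compound, no replicates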
# GalR3 antag: GalR3 antagonists in HEK293 cells, primary screen, cell-based, fluorescence readout; Galanin receptor type 3 (Homo sapiens), O60755; AID 651719, 2012; inhibition, % at 3 µM; 0.44% of 360,000 active; HEK293 GalR3-CNG cAMP membrane potential fluorescence; galR3 body fused to GalR1 C-terminus;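 active = inhibition above the screen-wide average plus 3 SD, cut at about 13% in these data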;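 note: forskolin and galanin both at EC90 stimulate the cells; cAMP rise reported by CNG channel membrane potential dye signal; 0% = forskolin plus galanin with DMSO and 100% = forskolin alone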
# Target sequence (O60755 1-299 limits assumed): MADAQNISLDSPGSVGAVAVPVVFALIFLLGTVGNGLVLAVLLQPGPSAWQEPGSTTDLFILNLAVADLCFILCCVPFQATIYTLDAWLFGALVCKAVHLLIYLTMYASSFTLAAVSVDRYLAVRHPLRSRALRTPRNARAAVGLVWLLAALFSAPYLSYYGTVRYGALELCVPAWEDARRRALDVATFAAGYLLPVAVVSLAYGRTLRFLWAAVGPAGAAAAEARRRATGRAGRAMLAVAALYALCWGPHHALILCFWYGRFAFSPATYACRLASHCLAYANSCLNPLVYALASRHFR
# Efflux pump mplx: inhibitors of Candida efflux pumps in yeast, primary screen, S. cerevisiae, Nile Red, multiplex; S. cerevisiae Candida pump triplex; inhibition, % at 10 µM; 0.44% of 330,000 active;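 active = plate passing quality check with inhibition over a set limit, or well fluorescence over plate mean plus 4 SD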;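 note: Nile Red retained in pooled yeast measured as flow cytometry median fluorescence; 0% = buffer negative control and 100% = Enniatin B positive control; higher means more Nile Red kept so more efflux inhibition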
# MC4R barr ag: MC4R beta-arrestin agonists, retest, confirmation, cell-based, luminescence, U2OS; shares compounds with MC4R ag barr; U2OS MC4R beta-arrestin recruitment; scaled DMSO 0%, Melanotan II 100%; activation, % at 8.9 µM; AID 602192, 2012; 31% of 2,400 active;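 active = mean activation across replicates above the hit cutoff set in the earlier primary screen, cut at about 8% in these data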
# MOR-DOR barr ag: agonists of MOR-DOR heterodimerization, counter-screen for MC4R biased agonist project, cell-based, luminescence; shares compounds with MC4R ag barr; U2OS PathHunter beta-arrestin, beta-gal luminescence; percent of deltorphin B response, DMSO zero; activation, % at 9.2 µM; 5.8% of 2,400 active;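 active = mean activation across replicates exceeds the hit threshold derived in the earlier primary screen, cut at about 18% in these data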;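 note: 100% = deltorphin B at 0.9 µM final and 0% = DMSO alone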
# The depositor's hits bear a star; ? = inconclusive; . = no result shown. In the library only some 2.9% were active in any assay of this set; here they are far more common.
SMILES,MC4R ag barr,Calb FLC,TAG inh,MC4R antagonist,GalR3 antag,Efflux pump mplx,MC4R barr ag,MOR-DOR barr ag
Cc1ccc(C(C)C)c(OCC(=O)Nc2sc3c(c2C#N)CC(C)(C)NC3(C)C)c1,4,-16,.,1,.,0,.,.
CNC[C@@H]1OCc2cnnn2CCCC(=O)N([C@@H](C)CO)C[C@H]1C,.,.,.,.,-7,.,.,.
COc1cc(SC)ccc1C(=O)Nc1ccccc1C#N,12*,-16,-7,-2,-4,0,7,4
O=C(Cc1ccc(Cl)cc1)NNC(=O)Nc1cccc2ccccc12,0,5,-153,5,1,0,.,.
O=C(N/N=C/c1cccc(O)c1)c1ccc(COc2ccccc2Br)cc1,13*,-1,.,2,-2,-4,6,3
Cc1ccc(S(=O)(=O)N2CC3C(=O)C[C@@H](c4ccccc4)N(S(=O)(=O)c4ccc(CCCOCCOCCNC(=O)OC(C)(C)C)cc4)C3CC2c2ccccc2)cc1 (stereo not given in full),.,.,.,.,-1,.,.,.
c1ccc(Nc2nnc(-c3cccc4ccccc34)o2)cc1,17*,-4,10,7,-1,0,7,8
Cc1ccc(-c2csc(NC(=S)NC(=O)c3cccs3)n2)cc1,-1,-1,.,19,0,0,.,.
O=C(O)CCN1C(=O)/C(=C/c2cn(-c3ccccc3)nc2-c2cccs2)SC1=S,27*,.,6,9,-2,.,1,2
CCC(=O)Nc1cc(-c2cc3ccccc3oc2=O)ccc1OC,-1,1,7,8,-3,0,.,.
Cc1ccc(S(=O)(=O)N2[C@@H](c3ccc(C(C)(C)C)cc3)C(C(=O)O)=CC[C@H]2c2ccc(C(C)C)cc2)cc1,20*,.,1,9,-5,1,15*,5
CCSc1nnc(C)c2ccccc12,-2,0,-23,-4,0,0,.,.
C=C(C)C(O)Cc1c(OC)ccc(C(=O)/C=C/c2ccc(O)cc2)c1O (stereo not given),3,.,.,3,-3,0,.,.
N/C(=N\c1nc2ccccc2o1)NC(=O)c1cccc(Br)c1,-2,-7,20,9,5,0,.,.
Cc1ccc(-c2nc3ccccc3s2)cc1NC(=O)c1cc(-n2cnnc2)ccc1Cl,11*,11,.,14,-10,0,0,3
COc1ccc(OC)c(-c2cc(C(=O)Nc3c(C)nn(Cc4ccccc4)c3C)no2)c1,-1,3,.,3,5,0,.,.
CC(C)(C)C1CCC(CN2C(Nc3ccccc3)=NC[C@@H]2Cc2ccccc2)CC1 (stereo not given in full),14*,.,113*,1,-5,0,11*,16
Cc1ccc(-c2nc3ccccc3s2)cc1NC(=S)NC(=O)c1ccccc1,2,1,.,7,-3,0,.,.
O=C(O)CCCCCN1C(=O)/C(=C/c2cn(-c3ccccc3)nc2-c2cccs2)SC1=S,5,.,8,18,-4,.,.,.
COc1ccc(-c2c(N)cnc(C(=O)O)c2C)c(OCc2ccccc2)c1OC,0,.,-2,-5,3,.,.,.
O=C(CSc1nc2ccccc2[nH]1)c1c[nH]c2ccccc12,0,-7,42,-7,-5,0,.,.
Cc1ccc(C(=O)N/C(N)=N/c2nc3ccccc3o2)cc1,16*,4,.,-4,0,0,4,2
O=C(O)CCCCCN1C(=O)/C(=C\c2cn(-c3ccccc3)nc2-c2cccs2)SC1=S,26*,42,-10,16,-7,0,10.0*,3
CC1CCc2sc3ncn4nc(C(=O)NCc5ccco5)nc4c3c2C1 (stereo not given),0,?,7,6,-4,0,.,.
CC1(Oc2cccc(F)c2)CCN(Cc2ccc(-c3ccccc3)o2)C1 (stereo not given),10.0*,.,13,-3,-6,.,1,5
SMILES,MC4R ag barr,Calb FLC,TAG inh,MC4R antagonist,GalR3 antag,Efflux pump mplx,MC4R barr ag,MOR-DOR barr ag
CCOC(=O)CCCN(c1[nH]c(C)c(C)c1C#N)S(=O)(=O)c1ccc(C)cc1,-1,.,10,-1,-3,.,.,.
COC(=O)[C@]12CCCCC=C1N(CCc1ccc(OC)c(OC)c1)C(=O)[C@H](CC(=O)N1CCCCC1)C2,.,.,.,.,-4,.,.,.
Cc1noc(C)c1CSc1nc2sc(C)c(C)c2c(=O)n1-c1ccccc1,11*,1,25,7,4,0,-2,5
CCOC(=O)c1ccc(-c2ccc(/C=C(\C#N)C(=O)NCc3cccs3)o2)cc1,39*,.,.,-19,-2,0,27*,6
CC(C)c1ccc(NC(=O)C2(C)Cc3c(-c4ccc5c(c4)OCO5)ccnc3O2)cc1 (stereo not given),2,.,-5,2,-8,.,.,.
Cc1ccc(C(=O)N/N=C/c2ccc(-c3cccc(Cl)c3)o2)cn1,-3,12,9,1,-5,0,.,.
N#Cc1c(N)nc(-c2ccccc2)nc1-c1ccccc1,13*,5,.,-3,-1,0,0,6
Nc1nc2cc(Cl)c(Br)cc2o1,0,.,8,1,-6,.,.,.
Oc1cccc(C(=S)N2CCC(Cc3ccccc3)CC2)c1,10*,-26,0,0,-8,0,6,11
O=C(COc1cc(Cl)c(Cl)cc1Cl)Nc1cccc(O)c1,20*,1,.,23,-10,0,7,9
O=C(NC(=S)Nc1nc(-c2ccccc2)cs1)c1cncc(Br)c1,22*,5,.,5,-6,0,6,1
COc1cc(-c2cnc3c(NC=O)cc(-c4ccc(C)cc4)cn23)cc(OC)c1OC,0,.,27,-34,9,.,.,.
C=C(C)c1cccc(C(C)(C)NC(=O)NCc2ccc(OC)cc2)c1,17*,-27,.,1,2,0,1,5
O=C(NC(=S)Nc1nc(-c2ccccc2)cs1)c1cccs1,11*,2,.,12,-1,2,0,1
CC1CCc2c(sc3ncn4c(SCC(=O)NCc5ccco5)nnc4c23)C1 (stereo not given),10*,12,.,-16,-5,0,9.9*,4
CC(C)(CN1CCCN(CC(C)(C)C(=O)O)C1=O)C(=O)O,-1,.,-10,4,-6,.,.,.

# Screening data: PubChem BioAssay, several laboratories
